Experimental findings from ChEMBL document CHEMBL1124841, “Chalcones: a new class of antimitotic agents” (1990) are described below.

By T/C is commonly meant the result in the treated group divided by that in the control group, in per cent.

In assay [1] the test system is HeLa. Put plainly: In vitro antimitotic activity against HeLa cells after 6 hours exposure. The class given is functional, Homo sapiens. The essentials:
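Asynchronous HeLa cells were exposed to compound continuously for 6 h. Mitotic index (cells in mitosis/cells counted) was scored on about 300 cells counted across three fields. The equivalent dose (ED) is the concentration giving the same mitotic index as the colchicine standard at 0.05 µg/mL.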

Assay [2] concerns L1210. The assay is described as follows: The ratio of survival time for treated divided by survival time of control x 100 at a dose of 0.2 mg/kg in L1210 leukemia cells. The class given is functional, Mus musculus. Put shortly: (§1)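 Mice inoculated ip on day 0 with 1 × 10^5 L1210 leukemia or B16 melanoma cells. Compounds given ip once daily on days 1-9, suspended or dissolved in 5% PVP. Survival time recorded and averaged per group. Value is mean survival of treated over control × 100.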

Assay [3] deals with B16. The assay is described as follows: The ratio of survival time for treated divided by survival time of control x 100 at a dose of 0.2 mg/kg in B16 melanoma cells. The class given is functional, Mus musculus. Put shortly:
as §1

In turn, `CC[C@]1(O)C[C@@H]2CN(CCc3c([nH]c4ccccc34)[C@@](C(=O)OC)(c3cc4c(cc3OC)N(C)[C@H]3[C@@](O)(C(=O)OC)[C@H](OC(C)=O)[C@]5(CC)C=CCN6CC[C@]43[C@@H]65)C2)C1` [VINBLASTINE] yielded an ED in assay [1] of 0.0015 µg/mL. The T/C in assay [2] is recorded as 140%; in assay [3], 180%.
